For assay [1], the target named is T1, ORF 73 (Human herpesvirus 8, UniProt O40947). The experiment in a line: Inhibition of 5'-Dy682-labelled LBS1 DNA binding to human herpesvirus 8 C-terminal His-tagged LANA oligomerization deficient mutant DBD (1008 to 1146 residues) expressed in Escherichia coli BL21 (DE3) preincubated for 1 hr followed by 5'-Dy682-labelled LBS1 DNA addition and measured after 30 mins by electrophoretic mobility shift assay. More on the design: species or system Human gammaherpesvirus 8. In outline:
(§1)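 Native-gel EMSA. LANA DBD mutant (200 nM final) pre-incubated with compound for 1 h at RT in the dark, then Dy-682-labelled LBS1 probe (20 nM) added. Complex and free-probe band intensities normalised to 0–100% inhibition. Run in duplicate; purified GST served as control.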

Assay [2] concerns ORF 73 (Human herpesvirus 8), O40947 [UNDEFINED MUTATION]. The experiment in a line: Inhibition of 5'-Dy682-labelled LBS1/LBS2 DNA binding to human herpesvirus 8 C-terminal His-tagged LANA oligomerization deficient mutant DBD (1008 to 1146 residues) expressed in Escherichia coli BL21 (DE3) at 500 uM preincubated for 1 hr followed by 5'-Dy682-labelled LBS1 DNA addition and measured after 30 mins by electrophoretic mobility shift assay. Conditions: Human gammaherpesvirus 8. The method, boiled down:
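Native-gel EMSA with a longer Dy-682-labelled probe carrying both LBS1 and LBS2 (20 nM). LANA DBD mutant (200 nM) pre-incubated with compound (500 µM) for 1 h at RT in the dark. Buffer was Tris-HCl pH 7.5 with KCl, MgCl2, DTT, EDTA, glycerol, Tween20, BSA and poly(dI-dC). Band intensities normalised to percent inhibition. Run in duplicate; GST served as control.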

Assay [3] shares this test system. The assay is described as follows: Inhibition of 5'-Dy682-labelled LBS1 DNA binding to human herpesvirus 8 C-terminal His-tagged LANA oligomerization deficient mutant DBD (1008 to 1146 residues) expressed in Escherichia coli BL21 (DE3) at 500 uM preincubated for 1 hr followed by 5'-Dy682-labelled LBS1 DNA addition and measured after 30 mins by electrophoretic mobility shift assay. The settings on record: Human gammaherpesvirus 8. The method, boiled down: as §1
On the technique in general: In EMSA bound probe runs differently from free probe, usually more slowly.

For assay [4], the target named is T1, ORF 73. The assay is described as follows: Inhibition of fluorescent labelled LBS1 DNA binding to human herpesvirus 8 C-terminal His-tagged LANA oligomerization deficient mutant DBD (1008 to 1146 residues) expressed in Escherichia coli BL21 (DE3) preincubated for 60 mins followed by fluorescent labelled LBS2 addition and measured after 90 mins by fluorescence polarization assay. Set-up: species or system Human gammaherpesvirus 8. In outline: (§2)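 FP competition assay. His-tagged LANA DBD mutant (200 nM final) pre-incubated with serially varied compound for 60 min. Fluorescein-labelled LBS1, LBS2 or LBS3 (10 nM final) then added and incubated 90 min. Buffer was 10 mM HEPES, 150 mM NaCl, 0.005% Tween20 with 5% DMSO. Read at excitation 485 nm, emission 520 nm. Duplicates in two independent experiments. Runs without LANA checked for interference. IC50 derived from dose-response.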
(In general: Fluorescence polarisation rises when a labelled molecule tumbles more slowly, as on binding a larger partner.)

The target in assay [5] is T1, ORF 73. The assay is described as follows: Binding affinity to human herpesvirus human herpesvirus 8 C-terminal His-tagged LANA oligomerization deficient mutant DBD (1008 to 1146 residues) expressed in Escherichia coli BL21 (DE3) by microscale thermophoresis assay. More on the design: species or system Human gammaherpesvirus 8. The method, boiled down:
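His-tagged LANA DBD mutant labelled with a RED-tris NTA His-tag dye, used at 50 nM. Ligand titrated in a dose-response series starting at 1 mM. Buffer was 10 mM HEPES, 150 mM NaCl, 2 mM DTT, 0.005% Tween20 with 5% DMSO. KD derived from thermophoresis.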
A general note: Microscale thermophoresis detects binding through changes in fluorescence in a small temperature gradient.

For assay [6], the target named is T1, ORF 73. The experiment in a line: Inhibition of fluorescent labelled LBS2 DNA binding to human herpesvirus 8 C-terminal His-tagged LANA oligomerization deficient mutant DBD (1008 to 1146 residues) expressed in Escherichia coli BL21 (DE3) preincubated for 60 mins followed by fluorescent labelled LBS2 addition and measured after 90 mins by fluorescence polarization assay. Set-up: species or system Human gammaherpesvirus 8. Conditions: read-out: IC50. The method, boiled down: as §2

A short description of assay [7]: Inhibition of 5'-Dy682-labelled LBS1 DNA binding to GST-tagged LANA C-terminal domain (934 to 1162 residues) preincubated for 1 hr followed by 5'-Dy682-labelled LBS1 DNA addition and measured after 30 mins by electrophoretic mobility shift assay. More on the design: species or system Human gammaherpesvirus 8. In outline:
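Dose-dependent native-gel EMSA used Dy-682-labelled LBS1 probe with wild-type LANA CTD (aa934-1162). Protein was incubated with compound for 1 h at RT in the dark. IC50 was calculated from band intensities.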

Assay [8] in a line: Binding affinity to fluorescent labelled LBS2 DNA (unknown origin) by fluorescence polarization assay. In outline:
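Fixed concentration of His-tagged oligomerization-deficient LANA DBD mutant (aa1008-1146, 200 nM final) was pre-incubated 60 min with compound. Fluorescein-labelled LBS2 (10 nM final) was then added and incubated 90 min. Buffer was 10 mM HEPES, 150 mM NaCl, 0.005% Tween20, 5% DMSO. Polarization was read at ex 485/em 520 nm. Runs were done with and without LANA to exclude DNA or quenching interference. Duplicates, two independent experiments.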

Assay [9] deals with ORF 73 (Human herpesvirus 8), O40947 [UNDEFINED MUTATION]. The assay is described as follows: Binding affinity to human herpesvirus 8 C-terminal His-tagged LANA oligomerization deficient mutant DBD (1008 to 1146 residues) expressed in Escherichia coli BL21 (DE3) at 1 mM by STD-NMR analysis. The settings on record: Human gammaherpesvirus 8. The method, boiled down: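 STD NMR at 298 K, 500 MHz. Ligand at 1 mM final (40-fold excess) over LANA DBD mutant at 25 µM final. On-resonance irradiation at 0 ppm, off-resonance at -40 ppm. STD effect (I/I0) calculated per ligand proton. A free-compound control spectrum was recorded to check for artefacts.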

For assay [10], the target named is T1, ORF 73. The assay is described as follows: Inhibition of fluorescent labelled LBS3 DNA binding to human herpesvirus 8 C-terminal His-tagged LANA oligomerization deficient mutant DBD (1008 to 1146 residues) expressed in Escherichia coli BL21 (DE3) preincubated for 60 mins followed by fluorescent labelled LBS2 addition and measured after 90 mins by fluorescence polarization assay. Set-up: species or system Human gammaherpesvirus 8. The method, boiled down: as §2

Assay [11] deals with Human gammaherpesvirus 8. The assay is described as follows: Binding affinity to wild-type human herpesvirus 8 GST-tagged LANA C-terminal domain (934 to 1162 residues) assessed as change in melting temperature at 500 uM by differential scanning fluorimetry. The method, boiled down: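 Thermal shift (DSF) used wild-type LANA C-terminal domain (aa934-1162) at 20 µM final and compound at 500 µM final. Buffer was 10 mM PBS pH 7.4, 5% DMSO, 0.05% Tween20. Melting was run in a real-time PCR instrument, and the change in denaturation temperature (TM) was recorded.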

Assay [12] relates to ORF 73 (Human herpesvirus 8), O40947 [UNDEFINED MUTATION]. The assay is described as follows: Inhibition of fluorescent labelled LBS2 DNA binding to human herpesvirus 8 C-terminal His-tagged LANA oligomerization deficient mutant DBD (1008 to 1146 residues) expressed in Escherichia coli BL21 (DE3) at 1 mM preincubated for 60 mins followed by fluorescent labelled LBS2 addition and measured after 90 mins by fluorescence polarization assay relative to control. Conditions: Human gammaherpesvirus 8. In outline: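 Single-concentration FP competition assay (1 mM or 500 µM compound). LANA DBD mutant (200 nM final) pre-incubated with compound for 60 min, then fluorescein-labelled LBS2 (10 nM final) added and incubated 90 min. Buffer was HEPES/NaCl/Tween20 with 5% DMSO. Read at excitation 485 nm, emission 520 nm. Percent inhibition from duplicates in two independent experiments.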

In assay [13] the test system is Human gammaherpesvirus 8. The assay is described as follows: Binding affinity to wild-type human herpesvirus 8 His-tagged LANA C-terminal domain (934 to 1162 residues) at 500 uM by surface plasmon resonance analysis.

Structures are written as SMILES. The source made the active and inactive calls. No cut-off for these calls is given here.

With `O=C(O)c1ccc(-c2cn(-c3cccnc3)nn2)cc1`, the IC50 was determined as 426 µM in assay [1]; 20 µM in assay [4]; 17 µM in assay [6]; 435 µM in assay [7]; 19 µM in assay [10]. The inhibition entry in assay [2] and in assay [3] was “Active” each time. The Kd in assay [5] was found to be 23 µM. Further, the outcome in assay [8] was inactive. In addition, in assay [9], the result was Active.
As to `Nc1ccccc1-n1ccnc1`, the ΔTm in assay [11] is -1.8 °C. Moreover, in assay [8], the outcome was inactive. In assay [12], this compound yielded an inhibition of 25%. In addition, the Activity in [13] was determined as 15.7 RU.

The term IC50 denotes the concentration that gives 50% inhibition. Broadly, the inhibition is the drop in the measured response relative to a control, in per cent. Usually Kd stands for the equilibrium constant for the complex coming apart. A low value points to higher affinity. What is called ΔTm is the change in melting temperature against a reference sample.

For the origin of these results see ChEMBL document CHEMBL4385596, “Fragment-Based Discovery of a Qualified Hit Targeting the Latency-Associated Nuclear Antigen of the Oncogenic Kaposi's Sarcoma-Associated Herpesvirus/Human Herpesvirus 8” (J Med Chem, 2019).
